The data set deals with TDP-43 (Homo sapiens, UniProt Q13148). As to the kind of experiment: Association and dissociation rates of bt-TAR-32 and bt-TG6 binding to TDP-43. Conditions: slope of kobs vs ligand concentration; arithmetic mean ± SEM, 3 determinations. In a few lines: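 GST-tagged TDP-43 (5 ng/mL, 40 pM) on anti-GST beads (10 μg/mL, preincubated) added at staggered times to biotinylated oligonucleotide (0.25–6.0 nM) prebound 30 min RT to streptavidin donor beads (10 μg/mL). Buffer: 25 mM Tris pH 7.4, 0.1% BSA, 0.1% Triton X-100. AlphaScreen signal read together at end, dark, RT. kobs from one-site exponential association fits per concentration.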
Sequence of TDP-43 (Q13148 whole entry): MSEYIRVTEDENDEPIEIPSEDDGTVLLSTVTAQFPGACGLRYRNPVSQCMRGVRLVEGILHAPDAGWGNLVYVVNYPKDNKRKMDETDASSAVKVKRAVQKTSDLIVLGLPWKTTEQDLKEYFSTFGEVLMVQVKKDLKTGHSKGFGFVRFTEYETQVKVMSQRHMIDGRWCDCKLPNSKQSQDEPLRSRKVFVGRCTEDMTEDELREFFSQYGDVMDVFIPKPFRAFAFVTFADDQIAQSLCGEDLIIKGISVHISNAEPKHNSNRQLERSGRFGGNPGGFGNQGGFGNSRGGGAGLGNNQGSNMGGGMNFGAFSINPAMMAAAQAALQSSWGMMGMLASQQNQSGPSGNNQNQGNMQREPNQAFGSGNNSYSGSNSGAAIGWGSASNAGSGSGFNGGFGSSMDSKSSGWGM

Consider “5′-CTGCTTTTTGCCTGTACTGGGTCTCTGTGGTT-3′ (DNA CTGCTTTTTGCCTGTACTGGGTCTCTGTGGTT; chemistry not given here) [TAR-32]”, for which the kon was 2.4 ± 0.93 µmol⁻¹ min⁻¹.

Values taken from PMC3426361 (Journal of biomolecular screening, 2010).
